From ChEMBL document CHEMBL1136772, “Thyroid receptor ligands. 1. Agonist ligands selective for the thyroid receptor beta1” (J Med Chem, 2003)

Species on record: Rattus norvegicus
Test: Ratio of ED50TSH to that of ED50chol was determined
Assay type: functional
Outline: (§1)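 Male Sprague-Dawley rats on chow with 1.5% cholesterol and 0.5% cholic acid for 2 weeks, then s.c. once daily for 7 days (vehicle 10% m-pyrol, 5% ethanol, 5% cremaphor, 80% water; n = 6/dose), doses 1.54–9240 nmol/kg/day. Plasma TSH measured by rat RIA and cholesterol by clinical analyzer in aortic blood after pentobarbital. ED50 = dose giving 50% suppression from vehicle, in nmol/kg/day.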

Work on `CC(C)c1cc(Oc2c(Br)cc(CC(=O)O)cc2Br)ccc1O` yielded a TSH/chol of less than 0.5.

First: CC(C)c1cc(Oc2c(Cl)cc(CC(=O)O)cc2Cl)ccc1O
Second: N[C@H](Cc1cc(I)c(Oc2ccc(O)c(I)c2)c(I)c1)C(=O)O [DETROTHYRONINE]
The TSH/chol of the first is higher: 0.4 for the first, 0.3 for the second.

Each compound was assayed on Rattus norvegicus (assay: Effect upon subcutaneous administration on cholesterol in rat was determined).
Assay type: functional
Outline: as §1

Going from `CC(C)c1cc(Oc2c(Br)cc(CC(=O)O)cc2Br)ccc1O` to `CC(C)c1cc(Oc2c(Cl)cc(CC(=O)O)cc2Cl)ccc1O`, the ED50 falls from 95.4 nM/day/kg to 82 nM/day/kg.

Work on `N[C@H](Cc1cc(I)c(Oc2ccc(O)c(I)c2)c(I)c1)C(=O)O` [DETROTHYRONINE] yielded an ED50 of 20 nM/day/kg.

The compounds below were run on Rattus norvegicus (assay: Effect upon subcutaneous administration on TSH suppression in rat was determined).
Assay type: functional
Outline: as §1

`CC(C)c1cc(Oc2c(Br)cc(CC(=O)O)cc2Br)ccc1O` gave an ED50 of less than 46.2 nM/day/kg.

First: CC(C)c1cc(Oc2c(Cl)cc(CC(=O)O)cc2Cl)ccc1O
Second: N[C@H](Cc1cc(I)c(Oc2ccc(O)c(I)c2)c(I)c1)C(=O)O [DETROTHYRONINE]
The ED50 of the first is higher: 38 nM/day/kg for the first, 7 nM/day/kg for the second.

Species on record: Rattus norvegicus
Test: Ratio of ED15HR to that of ED50chol was determined
Assay type: functional
Outline: (§2)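 Cholesterol-fed male Sprague-Dawley rats (1.5% cholesterol, 0.5% cholic acid, 2 weeks) dosed s.c. once daily for 7 days, vehicle 10% m-pyrol/5% ethanol/5% cremaphor/80% water, n = 6/dose, 1.54–9240 nmol/kg/day. Heart rate recorded by lead II ECG under 30 mg/kg pentobarbital. ED15 = dose raising heart rate 15% over vehicle; ratio taken against cholesterol ED50 (50% suppression from vehicle).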

First: CC(C)c1cc(Oc2c(Br)cc(CC(=O)O)cc2Br)ccc1O
Second: CC(C)c1cc(Oc2c(Cl)cc(CC(=O)O)cc2Cl)ccc1O
The HR/chol of the first is lower: 9.7 for the first, 13.1 for the second.

Work on `N[C@H](Cc1cc(I)c(Oc2ccc(O)c(I)c2)c(I)c1)C(=O)O` [DETROTHYRONINE] yielded an HR/chol of 0.7.

What follows are compounds tested on Rattus norvegicus (assay: Effect upon subcutaneous administration on the heart rate in rat was determined).
Assay type: functional
Outline: as §2

First: CC(C)c1cc(Oc2c(Br)cc(CC(=O)O)cc2Br)ccc1O
Second: CC(C)c1cc(Oc2c(Cl)cc(CC(=O)O)cc2Cl)ccc1O
The ED15 of the first is lower: 926 nM/day/kg for the first, 1077 nM/day/kg for the second.

Compound `N[C@H](Cc1cc(I)c(Oc2ccc(O)c(I)c2)c(I)c1)C(=O)O` [DETROTHYRONINE] has an ED15 of 14 nM/day/kg.
